Results as given in article PMC9476207 (ACS Omega, 2022).

Key:
Assay type in all cases: cell-based, human
[1] = system: A549 cells; assay: Loss of mitochondrial membrane potential; conditions: A549, 48 h
Outline: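 A549 cells (1 × 10^5/mL/well, six-well plates) were treated for 48 h with 1.5, 3.0 or 5.0 μM test compound; paclitaxel served as positive control. After an ice-cold PBS wash, cells took up rhodamine-123 (final 0.2 mM) for 20–30 min in the dark in the incubator. Cells were washed again and fluorescence was assessed qualitatively by microscopy.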

[2] = system: A549 cells; assay: Reactive oxygen species; conditions: 18f at 5, 3 and 1.5 μM, 48 h
Outline: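 A549 cells (1 × 10^5, six-well) were grown 24 h, then exposed to test compound at 1.5, 3 and 5 μM for 48 h. 0.05% H2O2 positive control was added 1 h before the end. Cells were PBS-washed and loaded with DCFH-DA (10 mM as printed) for 30 min in the dark, rewashed, and viewed by inverted fluorescence microscopy.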

[3] = system: A549 cells; assay: Apoptosis assay through DAPI staining; conditions: 18f at 5, 3 and 1.5 μM, 48 h, paclitaxel positive control

## CC(=O)O[C@H]1C(=O)[C@@]2(C)[C@H]([C@H](OC(=O)c3ccccc3)[C@]3(O)C[C@H](OC(=O)[C@H](O)[C@@H](NC(=O)c4ccccc4)c4ccccc4)C(C)=C1C3(C)C)[C@]1(OC(C)=O)CO[C@@H]1C[C@@H]2O [paclitaxel]
[1]; 18f at 3.0 μM
  loss of mitochondrial membrane potential (rhodamine-123 fluorescence): quite similar
[1]; 18f at 5 μM, paclitaxel at its IC50 doses
  loss of mitochondrial membrane potential (rhodamine-123 fluorescence): maximum loss in the mitochondrial membrane potential
[2]
  intracellular ROS (DCFDA fluorescence, qualitative): higher in the treated groups
[3]
  nuclear morphological changes (DAPI staining): chromatin condensation, nuclear blebbing, and formation of apoptotic bodies
